Reference: ChEMBL document CHEMBL4196009, “Novel vitexin-inspired scaffold against leukemia” (Eur J Med Chem, 2018)

Experiments:
KOPN-8 [1] = assay: Induction of apoptosis in human KOPN8 cells assessed as effect on Mcl-1 level at 0.5 uM after 24 hrs by Western blot analysis relative to control; format: functional
KOPN-8 [2] = assay: Cell cycle arrest in human KOPN8 cells assessed as accumulation at S phase at 5 uM after 24 hrs by propidium iodide staining-based flow cytometry (reference value: 66.56%); format: functional
Method in brief: (§1)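 KOPN-8 cells treated 24 h alongside a DMSO vehicle and a staurosporine (2.0 µM) positive control. Apoptosis was scored by FITC Annexin V / propidium iodide flow cytometry with quadrant gating (early, late apoptotic). DNA content was measured by PI staining to give the percentage of cells in G0/G1, S and G2/M. Groups were compared by t-test; error bars are SD.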

KOPN-8 [3] = assay: Cell cycle arrest in human KOPN8 cells assessed as accumulation at G0/G1 phase at 5 uM after 24 hrs by propidium iodide staining-based flow cytometry (reference value: 24.77%); format: functional; method in brief: as §1
KOPN-8 [4] = assay: Cell cycle arrest in human KOPN8 cells assessed as accumulation at G2/M phase at 5 uM after 24 hrs by propidium iodide staining-based flow cytometry (reference value: 9.67%); format: functional; method in brief: as §1
[5] = biological target: T1, Retinoblastoma-associated protein (Homo sapiens) (UniProt P06400); assay: Inhibition of Rb phosphorylation in human KOPN8 cells assessed as ratio of phosphorylated Rb to total Rb levels at 100 uM after 3 hrs by Western blot analysis relative to control; format: cell-based
T1 sequence (whole entry): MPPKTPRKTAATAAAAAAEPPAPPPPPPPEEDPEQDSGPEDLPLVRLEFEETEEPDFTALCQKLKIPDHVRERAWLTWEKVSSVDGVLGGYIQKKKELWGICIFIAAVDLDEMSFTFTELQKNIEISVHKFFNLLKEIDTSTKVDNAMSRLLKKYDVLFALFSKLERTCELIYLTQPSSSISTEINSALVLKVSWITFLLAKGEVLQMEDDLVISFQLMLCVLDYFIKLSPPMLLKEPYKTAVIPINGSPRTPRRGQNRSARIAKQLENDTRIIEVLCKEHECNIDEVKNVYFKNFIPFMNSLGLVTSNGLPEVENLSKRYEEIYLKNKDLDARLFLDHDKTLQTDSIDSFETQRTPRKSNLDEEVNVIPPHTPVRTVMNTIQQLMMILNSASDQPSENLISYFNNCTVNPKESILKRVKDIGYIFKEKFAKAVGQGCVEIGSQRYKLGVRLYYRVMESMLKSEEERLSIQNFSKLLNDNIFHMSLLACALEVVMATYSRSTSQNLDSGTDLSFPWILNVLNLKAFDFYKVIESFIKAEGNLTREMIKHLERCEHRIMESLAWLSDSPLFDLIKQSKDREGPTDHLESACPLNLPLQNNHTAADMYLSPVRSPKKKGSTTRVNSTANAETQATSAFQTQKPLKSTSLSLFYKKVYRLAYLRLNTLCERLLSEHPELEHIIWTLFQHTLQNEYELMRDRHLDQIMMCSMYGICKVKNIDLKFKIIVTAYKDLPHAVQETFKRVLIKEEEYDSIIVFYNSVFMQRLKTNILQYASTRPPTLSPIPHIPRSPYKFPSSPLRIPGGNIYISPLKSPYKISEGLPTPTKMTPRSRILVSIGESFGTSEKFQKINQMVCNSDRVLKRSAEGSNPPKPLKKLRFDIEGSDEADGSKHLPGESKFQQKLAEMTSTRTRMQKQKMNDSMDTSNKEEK
Method in brief: (§2)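 KOPN-8 pre-B ALL cells were treated for 3 h and 24 h, with or without N-acetyl cysteine added to a parallel set of cells as an antioxidant/ROS quencher. Lysates were analysed by Western blot for phosphorylated Rb and total Rb. The same blots also probed PARP cleavage, Mcl-1, Ser-2-phosphorylated RNAPII CTD and cMyc.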

KOPN-8 [6] = assay: Induction of apoptosis in human KOPN8 cells assessed as effect on Mcl-1 level at 100 uM pre-treated with NAC for 1 hr and measured after 24 hrs by Western blot analysis relative to control; format: functional
Method in brief: (§3)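 KOPN-8 cells were exposed to compound for 3 h and 24 h, with or without N-acetylcysteine added to a parallel set as antioxidant. Lysates were analysed by Western blot for cleaved PARP, Mcl-1, Ser-2-phosphorylated RNAPII CTD, cMyc, total Rb and pRb. Signals were compared against controls for dose-dependent change.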

MDA-MB-231 = assay: Cell cycle arrest in human MDA-MB-231 cells assessed as accumulation at G2/M phase at 20 uM after 24 hrs by propidium iodide staining-based flow cytometry (reference value: 9.38%); format: functional
SUP-B15 [7] = assay: Induction of apoptosis in human SUP-B15 cells assessed as necrotic cells at 10 uM after 24 hrs by Annexin V-FITC/propidium iodide staining-based flow cytometry (reference value: 9.2%); format: functional
KOPN-8 [8] = assay: Effect on c-Myc expression in human KOPN8 cells after 3 to 24 hrs by Western blot analysis; format: functional, cell-based
Method in brief: (§4)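 KOPN-8 cells were treated at 10–100 µM final, with or without N-acetylcysteine co-addition, for 3 h and 24 h. Lysates were analysed by Western blot for PARP cleavage, Mcl-1, phospho-Ser2 RNAPII CTD, c-Myc, total Rb and pRb. Levels are relative to the vehicle control.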

KOPN-8 [9] = assay: Induction of apoptosis in human KOPN8 cells assessed as effect on Mcl-1 level at 100 uM after 24 hrs by Western blot analysis relative to control; format: functional; method in brief: as §4
KOPN-8 [10] = assay: Effect on c-Myc expression in human KOPN8 cells at 100 uM pre-treated with NAC for 1 hr and measured after 24 hrs by Western blot analysis relative to control; format: functional
KOPN-8 [11] = assay: Induction of apoptosis in human KOPN8 cells assessed as late apoptotic cells at 10 uM after 24 hrs by Annexin V-FITC/propidium iodide staining-based flow cytometry (reference value: 9.5%); format: functional
Method in brief: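 KOPN-8 cells were treated for 24 h, with a DMSO vehicle control and a staurosporine positive control. Cells were stained with FITC-Annexin V and propidium iodide and analysed by flow cytometry. Quadrant gating separated viable, early apoptotic, late apoptotic (Q2) and necrotic populations.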

SUP-B15 [12] = assay: Induction of apoptosis in human SUP-B15 cells assessed as viable cells at 10 uM after 24 hrs by Annexin V-FITC/propidium iodide staining-based flow cytometry (reference value: 82.8%); format: functional; details: SUP-B15, 24 h, read-out: Activity
KOPN-8 [13] = assay: Effect on c-Myc expression in human KOPN8 cells at 30 uM after 3 hrs by Western blot analysis relative to control; format: functional; method in brief: as §4
[14] = biological target: T1, Retinoblastoma-associated protein (Homo sapiens); assay: Inhibition of Rb phosphorylation in human KOPN8 cells assessed as ratio of phosphorylated Rb to total Rb levels at 30 uM pre-treated with NAC for 1 hr and measured after 24 hrs by Western blot analysis relative to control; format: cell-based; method in brief: as §2
KOPN-8 [15] = assay: Induction of apoptosis in human KOPN8 cells assessed as effect on Mcl-1 level at 100 uM pre-treated with NAC for 1 hr and measured after 3 hrs by Western blot analysis relative to control; format: functional; method in brief: as §3
Homo sapiens = organism: Homo sapiens; assay: Inhibition of RNA polymerase 2 C-terminal domain phosphorylation at Ser2 residue in human KOPN8 cells at 10 uM pre-treated with NAC for 1 hr and measured after 3 hrs by Western blot analysis relative to control; format: cell-based; method in brief: as §3

fold change (FC) [5]	fold change (FC) [14]	Structure (SMILES)	fold change (FC) (KOPN-8 [1])	Activity (KOPN-8 [2]) [%]	Activity (KOPN-8 [3]) [%]	Activity (KOPN-8 [4]) [%]	fold change (FC) (KOPN-8 [6])	Activity (MDA-MB-231) [%]	Activity (SUP-B15 [7]) [%]	Activity (KOPN-8 [8])	fold change (FC) (KOPN-8 [9])	fold change (FC) (KOPN-8 [10])	Activity (KOPN-8 [11]) [%]	viability at 10 µM (SUP-B15 [12]) [%]	fold change (FC) (KOPN-8 [13])	fold change (FC) (KOPN-8 [15])	fold change (FC) (Homo sapiens)
–	–	CN(C)C(=O)c1cc2cnc(Nc3ccc(N4CCNCC4)cn3)nc2n1C1CCCC1 [RIBOCICLIB]	1.1	25.55	45.66	28.79	–	–	–	–	–	–	–	–	–	–	–
1	1	COc1ccc(-c2c(I)c(=O)c3c(OC)cc(OC)cc3n2S(=O)(=O)c2ccc(OC)cc2)cc1	–	–	–	–	0.2	15.97	15.7	Dose-dependent effect	0.1	0.1	69.2	70.5	0.6	0.5	1
